Results taken from ChEMBL document CHEMBL1150593, “Biologically active polyketide metabolites from an undetermined fungicolous hyphomycete resembling Cladosporium” (2002).
Activity calls are given as the source filed them. No cut-off for these calls is given here.

What was measured:
Bacillus subtilis = assay: Antimicrobial activity against Bacillus subtilis ATCC 6051 at 200 ug/disk by standard agar diffusion assay; format: functional; conditions: read-out: IZ
Procedure, shortened: (§1)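 Agar diffusion (disk) assay with 200 µg of compound applied per disk against the bacterial strain. The same panel at this loading also included Candida albicans ATCC 90029. Read-out was the zone of growth inhibition, recorded in mm.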

Fusarium verticillioides = assay: Antimicrobial activity against Fusarium verticillioides NRRL 25457 at 250 ug/disk by standard agar diffusion assay; format: functional, organism-based
Aspergillus flavus = assay: Antimicrobial activity against Aspergillus flavus NRRL 6541 at 250 ug/disk by standard agar diffusion assay; format: functional, organism-based
Staphylococcus aureus = assay: Antimicrobial activity against Staphylococcus aureus ATCC 29213 at 200 ug/disk by standard agar diffusion assay; format: functional; conditions: read-out: IZ; procedure, shortened: as §1

Compound	zone of inhibition at 200 µg/disc (Bacillus subtilis)	Activity (Fusarium verticillioides)	Activity (Aspergillus flavus)	zone of inhibition at 200 µg/disc (Staphylococcus aureus)
O=Cc1c(O)cccc1CCC(=O)O	22 mm	inactive	inactive	
CC(O)C(O)CC1OC(=O)c2c(O)cccc21 (centres undefined)		inactive	inactive	
CC1(O)C(=O)C=Cc2c1ccc(O)c2CO (centres undefined)		inactive	inactive	
CC(O)C(O)CC1OCc2c(O)cccc21 (mixture of isomers; 7a)		inactive	inactive	
CC(O)C(O)CC1OCc2c(O)cccc21 (mixture of isomers; 7b)		inactive	inactive	
O=C(O)CC1OCc2c(O)cccc21 (racemic)	8 mm	inactive	inactive	
O=C(O)CC1OC(=O)c2c(O)cccc21 (racemic)		inactive	inactive	
COc1cc(O)c2c(c1)C(=O)[C@H]1C[C@](C)(O)[C@H](O)C[C@@H]1[C@H]2O (relative stereo)		inactive	inactive	
COc1cc(O)c2c(c1)C(=O)C1=C(C2=O)[C@H](O)[C@@H](O)[C@@](C)(O)[C@@H]1O [ALTERSOLANOL A]	33 mm	inactive	inactive	31 mm
C[C@H]1O[C@@H]2O[C@H]1C=Cc1cccc(O)c12 [CLADOACETAL A]		inactive	inactive	13 mm
COc1cc(O)c2c(c1)C(=O)c1cc(C)c(O)cc1C2=O [MACROSPORIN]	23 mm	inactive	inactive	20 mm
